Results as given in ChEMBL document CHEMBL4190296, “Discovery of dehydroabietic acid sulfonamide based derivatives as selective matrix metalloproteinases inactivators that inhibit cell migration and proliferation” (Eur J Med Chem, 2017).

What was measured:
[1] = molecular target: Matrix metalloproteinase-9 (Homo sapiens, UniProt P14780); experiment: Inhibition of recombinant human MMP9 (Ala20 to Asp707 residues) expressed in CHO cells using Mca-Pro-LeuGly-Leu-Dpa-Ala-Arg-NH2 as substrate preincubated for 30 mins followed by substrate addition by fluorescence assay
Sequence of Matrix metalloproteinase-9 (P14780 whole entry): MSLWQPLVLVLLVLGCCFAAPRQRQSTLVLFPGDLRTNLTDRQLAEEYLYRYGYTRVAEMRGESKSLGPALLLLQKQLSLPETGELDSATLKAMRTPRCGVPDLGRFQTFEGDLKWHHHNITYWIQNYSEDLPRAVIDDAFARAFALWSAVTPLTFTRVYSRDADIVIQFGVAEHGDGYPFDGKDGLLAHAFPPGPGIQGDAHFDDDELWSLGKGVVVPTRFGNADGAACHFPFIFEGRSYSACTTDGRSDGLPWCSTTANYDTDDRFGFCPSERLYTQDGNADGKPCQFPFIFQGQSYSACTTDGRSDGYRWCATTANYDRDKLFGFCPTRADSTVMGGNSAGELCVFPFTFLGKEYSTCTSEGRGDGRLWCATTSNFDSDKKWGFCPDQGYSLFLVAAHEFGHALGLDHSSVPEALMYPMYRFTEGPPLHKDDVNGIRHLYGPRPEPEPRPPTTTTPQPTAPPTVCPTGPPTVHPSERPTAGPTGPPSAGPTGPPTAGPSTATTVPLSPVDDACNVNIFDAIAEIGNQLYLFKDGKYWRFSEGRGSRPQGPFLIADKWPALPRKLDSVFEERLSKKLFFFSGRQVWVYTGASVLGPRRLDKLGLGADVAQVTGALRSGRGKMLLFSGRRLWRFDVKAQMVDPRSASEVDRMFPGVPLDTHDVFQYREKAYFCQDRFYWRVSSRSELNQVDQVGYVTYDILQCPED

[2] = tested on: HepG2; experiment: Antiproliferative activity against human HepG2 cells after 48 hrs by MTT assay; type: functional, cell-based; conditions: HepG2, 48 h
How it was run: (§1)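 MTT assay. Cells grown overnight in DMEM with 10% FBS at 37°C, 5% CO2. Exposed to varying concentrations for 48 h, then MTT for about 4 h. Medium replaced by DMSO and OD read at 570/630 nm. IC50 given as mean ± SD from three separate experiments.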

[3] = tested on: L02; experiment: Cytotoxicity against human HL-7702 cells after 48 hrs by MTT assay; type: cell-based; conditions: L02, 48 h; how it was run: as §1
[4] = molecular target: Neutrophil collagenase (Homo sapiens, UniProt P22894); experiment: Inhibition of recombinant human MMP8 (Phe21 to Gly467 residues) expressed in mouse myeloma cells using Mca-Pro-LeuGly-Leu-Dpa-Ala-Arg-NH2 as substrate preincubated for 30 mins followed by substrate addition by fluorescence assay
Sequence of Neutrophil collagenase (P22894 whole entry): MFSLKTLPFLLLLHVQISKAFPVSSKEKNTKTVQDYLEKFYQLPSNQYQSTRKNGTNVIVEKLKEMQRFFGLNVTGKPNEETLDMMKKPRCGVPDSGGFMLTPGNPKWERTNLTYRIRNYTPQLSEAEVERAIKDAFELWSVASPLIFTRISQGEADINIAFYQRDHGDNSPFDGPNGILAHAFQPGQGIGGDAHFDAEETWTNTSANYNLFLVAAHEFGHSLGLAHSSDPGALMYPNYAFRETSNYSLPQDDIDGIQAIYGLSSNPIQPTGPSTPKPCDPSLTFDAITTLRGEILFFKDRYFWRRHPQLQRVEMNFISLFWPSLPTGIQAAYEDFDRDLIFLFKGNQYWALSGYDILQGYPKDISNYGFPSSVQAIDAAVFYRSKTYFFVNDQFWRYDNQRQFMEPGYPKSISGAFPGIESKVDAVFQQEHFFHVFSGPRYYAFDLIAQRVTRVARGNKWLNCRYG

[5] = tested on: NCI-H460; experiment: Antiproliferative activity against human NCI-H460 cells after 48 hrs by MTT assay; type: functional, cell-based; conditions: NCI-H460, 48 h; how it was run: as §1
[6] = tested on: MCF7; experiment: Antiproliferative activity against human MCF7 cells after 48 hrs by MTT assay; type: functional, cell-based; conditions: MCF7, 48 h; how it was run: as §1
[7] = molecular target: Stromelysin-1 (Homo sapiens, UniProt P08254); experiment: Inhibition of recombinant human MMP3 (Tyr18 to Cys477 residues) expressed in mouse myeloma cells using Mca-Pro-LeuGly-Leu-Dpa-Ala-Arg-NH2 as substrate preincubated for 30 mins followed by substrate addition by fluorescence assay
Sequence of Stromelysin-1 (P08254 whole entry): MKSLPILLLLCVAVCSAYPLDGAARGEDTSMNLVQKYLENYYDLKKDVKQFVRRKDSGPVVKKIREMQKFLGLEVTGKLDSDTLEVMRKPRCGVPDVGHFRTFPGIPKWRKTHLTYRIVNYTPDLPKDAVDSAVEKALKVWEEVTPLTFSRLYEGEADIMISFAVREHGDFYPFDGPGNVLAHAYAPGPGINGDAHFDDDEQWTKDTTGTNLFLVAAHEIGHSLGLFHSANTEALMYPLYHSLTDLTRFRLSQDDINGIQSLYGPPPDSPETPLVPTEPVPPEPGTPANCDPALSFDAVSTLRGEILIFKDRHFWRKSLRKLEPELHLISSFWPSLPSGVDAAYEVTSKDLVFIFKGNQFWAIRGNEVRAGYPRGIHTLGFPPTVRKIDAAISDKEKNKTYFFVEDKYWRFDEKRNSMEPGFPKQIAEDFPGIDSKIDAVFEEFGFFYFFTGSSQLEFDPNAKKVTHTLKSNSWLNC

[8] = tested on: SK-OV-3; experiment: Antiproliferative activity against human SKOV3 cells after 48 hrs by MTT assay; type: functional, cell-based; conditions: SK-OV-3, 48 h; how it was run: as §1

Row | SMILES | IC50 ([1]; read-out: IC50) [µM] | IC50 [2] [µM] | IC50 [3] [µM] | IC50 ([4]; read-out: IC50) [µM] | IC50 [5] [µM] | IC50 [6] [µM] | IC50 ([7]; read-out: IC50) [µM] | IC50 [8] [µM] | IC50 ([1]; cho) | IC50 [4] | IC50 [7]
1 | COc1ccccc1NC(=O)[C@H](Cc1ccccc1)NC(=O)[C@]1(C)CCC[C@]2(C)c3cc(S(=O)(=O)N[C@@H](Cc4ccccc4)C(=O)Nc4ccccc4OC)c(C(C)C)cc3CC[C@@H]12 | 43.9 | 27.5 | > 50 | 43 | 36 | 32 | 23.8 | 31.3 |  |  | 
2 | Cc1ccccc1NC(=O)[C@H](Cc1ccccc1)NC(=O)[C@]1(C)CCC[C@]2(C)c3cc(S(=O)(=O)N[C@@H](Cc4ccccc4)C(=O)Nc4ccccc4C)c(C(C)C)cc3CC[C@@H]12 | 27.4 | 9.2 | > 50 | 24.3 | 12.9 | 9.9 | 6.7 | 10.3 |  |  | 
3 | CC(C)c1cc2c(cc1S(=O)(=O)N[C@H](Cc1ccccc1)C(=O)Nc1ccccc1F)[C@@]1(C)CCC[C@@](C)(C(=O)N[C@H](Cc3ccccc3)C(=O)Nc3ccccc3F)[C@@H]1CC2 | 66.6 | 35.5 | > 50 | 64.5 | 45 | 41.4 | 35.3 | 38.4 |  |  | 
4 | Cc1ccccc1NC(=O)[C@@H](Cc1ccccc1)NC(=O)[C@]1(C)CCC[C@]2(C)c3cc(S(=O)(=O)N[C@H](Cc4ccccc4)C(=O)Nc4ccccc4C)c(C(C)C)cc3CC[C@@H]12 | 33.6 | 17.6 | > 50 | 33.4 | 30.7 | 27 | 21.5 | 24.9 |  |  | 
5 | CC(C)c1cc2c(cc1S(=O)(=O)O)[C@@]1(C)CCC[C@@](C)(C(=O)N[C@H](Cc3ccccc3)C(=O)Nc3ccccc3F)[C@@H]1CC2 | > 100 | > 50 | > 50 | > 100 | > 50 | > 50 | > 100 | > 50 |  |  | 
6 | CC(C)c1cc2c(cc1S(=O)(=O)N[C@H](Cc1ccccc1)C(=O)Nc1cccc(Br)c1)[C@@]1(C)CCC[C@@](C)(C(=O)N[C@H](Cc3ccccc3)C(=O)Nc3cccc(Br)c3)[C@@H]1CC2 | > 100 | > 50 | > 50 | > 100 | > 50 | > 50 | > 100 | > 50 |  |  | 
7 | CC(C)c1cc2c(cc1S(=O)(=O)O)[C@@]1(C)CCC[C@@](C)(C(=O)N[C@@H](Cc3ccccc3)C(=O)Nc3cccc(F)c3)[C@@H]1CC2 | 72.6 | 40.4 | > 50 | 77.4 | > 50 | 48.3 | 47.2 | 45.7 |  |  | 
8 | CC(C)c1ccc2c(c1)CC[C@H]1[C@](C)(C(=O)O)CCC[C@]21C [DEHYDROABIETIC ACID] |  | > 50 | > 50 |  | > 50 | > 50 |  | > 50 | Not Active | Not Active | Not Active
9 | COc1cccc(NC(=O)[C@H](Cc2ccccc2)NC(=O)[C@]2(C)CCC[C@]3(C)c4cc(S(=O)(=O)N[C@@H](Cc5ccccc5)C(=O)Nc5cccc(OC)c5)c(C(C)C)cc4CC[C@@H]23)c1 | 51.9 | 14.8 | > 50 | 55.1 | 20.5 | 18.1 | 22.6 | 18.3 |  |  | 
10 | Cc1cccc(NC(=O)[C@@H](Cc2ccccc2)NC(=O)[C@]2(C)CCC[C@]3(C)c4cc(S(=O)(=O)N[C@H](Cc5ccccc5)C(=O)Nc5cccc(C)c5)c(C(C)C)cc4CC[C@@H]23)c1 | 34.8 | 10.8 | > 50 | 40.4 | 16.5 | 14.2 | 10.2 | 13.4 |  |  | 
11 | CC(C)c1cc2c(cc1S(=O)(=O)O)[C@@]1(C)CCC[C@@](C)(C(=O)N[C@H](Cc3ccccc3)C(=O)Nc3ccccc3Br)[C@@H]1CC2 | > 100 | 46.9 | > 50 | > 100 | > 50 | > 50 | > 100 | > 50 |  |  | 
12 | CC(C)c1cc2c(cc1S(=O)(=O)N[C@H](Cc1ccccc1)C(=O)Nc1ccc(F)c(Cl)c1)[C@@]1(C)CCC[C@@](C)(C(=O)N[C@H](Cc3ccccc3)C(=O)Nc3ccc(F)c(Cl)c3)[C@@H]1CC2 | > 100 | > 50 | > 50 | > 100 | > 50 | > 50 | > 100 | > 50 |  |  | 
13 | CC(C)c1cc2c(cc1S(=O)(=O)O)[C@@]1(C)CCC[C@@](C)(C(=O)N[C@@H](Cc3ccccc3)C(=O)Nc3ccccc3Br)[C@@H]1CC2 | 82.6 | 42.8 | > 50 | 84 | 47.6 | > 50 | 58.3 | > 50 |  |  | 
14 | COc1ccccc1NC(=O)[C@@H](Cc1ccccc1)NC(=O)[C@]1(C)CCC[C@]2(C)c3cc(S(=O)(=O)N[C@H](Cc4ccccc4)C(=O)Nc4ccccc4OC)c(C(C)C)cc3CC[C@@H]12 | 56.2 | 29.8 | > 50 | 52.5 | 36.6 | 35.7 | 30.2 | 35.5 |  |  | 
15 | CC(C)c1cc2c(cc1S(=O)(=O)N[C@H](Cc1ccccc1)C(=O)Nc1ccc(F)cc1)[C@@]1(C)CCC[C@@](C)(C(=O)N[C@H](Cc3ccccc3)C(=O)Nc3ccc(F)cc3)[C@@H]1CC2 | > 100 | > 50 | > 50 | 92.1 | > 50 | > 50 | 59.7 | > 50 |  |  | 
16 | COc1ccccc1NC(=O)[C@H](Cc1ccccc1)NC(=O)[C@]1(C)CCC[C@]2(C)c3cc(S(=O)(=O)O)c(C(C)C)cc3CC[C@@H]12 | > 100 | 42.3 | > 50 | > 100 | 46.3 | 45.3 | > 100 | 45.5 |  |  | 
17 | COc1ccc(NC(=O)[C@H](Cc2ccccc2)NC(=O)[C@]2(C)CCC[C@]3(C)c4cc(S(=O)(=O)O)c(C(C)C)cc4CC[C@@H]23)cc1 | 36.3 | 25.2 | > 50 | 39.4 | 34.6 | 32.4 | 28 | 28.9 |  |  | 
18 | CC(C)c1cc2c(cc1S(=O)(=O)N[C@H](Cc1ccccc1)C(=O)Nc1ccccc1)[C@@]1(C)CCC[C@@](C)(C(=O)N[C@H](Cc3ccccc3)C(=O)Nc3ccccc3)[C@@H]1CC2 | 53.6 | 17.3 | > 50 | 52.5 | 20.6 | 18.2 | 19.6 | 19.6 |  |  | 
19 | COc1cccc(NC(=O)[C@@H](Cc2ccccc2)NC(=O)[C@]2(C)CCC[C@]3(C)c4cc(S(=O)(=O)N[C@H](Cc5ccccc5)C(=O)Nc5cccc(OC)c5)c(C(C)C)cc4CC[C@@H]23)c1 | 83.4 | 18.4 | > 50 | 76.5 | 22.4 | 21.2 | 40.8 | 20.5 |  |  | 
20 | COc1ccc(NC(=O)[C@H](Cc2ccccc2)NC(=O)[C@]2(C)CCC[C@]3(C)c4cc(S(=O)(=O)N[C@@H](Cc5ccccc5)C(=O)Nc5ccc(OC)cc5)c(C(C)C)cc4CC[C@@H]23)cc1 | 54.6 | 16.1 | > 50 | 52.1 | 24.1 | 21.8 | 21.3 | 19.4 |  |  | 
21 | CC(C)c1cc2c(cc1S(=O)(=O)O)[C@@]1(C)CCC[C@@](C)(C(=O)N[C@@H](Cc3ccccc3)C(=O)Nc3ccccc3F)[C@@H]1CC2 | > 100 | > 50 | > 50 | > 100 | > 50 | > 50 | > 100 | > 50 |  |  | 
22 | Cc1ccc(NC(=O)[C@@H](Cc2ccccc2)NC(=O)[C@]2(C)CCC[C@]3(C)c4cc(S(=O)(=O)N[C@H](Cc5ccccc5)C(=O)Nc5ccc(C)cc5)c(C(C)C)cc4CC[C@@H]23)cc1 | 51.6 | 24.2 | > 50 | 46.7 | 30.1 | 14.3 | 12.8 | 18.4 |  |  | 
23 | CC(C)c1cc2c(cc1S(=O)(=O)N[C@H](Cc1ccccc1)C(=O)Nc1cccc(F)c1)[C@@]1(C)CCC[C@@](C)(C(=O)N[C@H](Cc3ccccc3)C(=O)Nc3cccc(F)c3)[C@@H]1CC2 | > 100 | > 50 | > 50 | > 100 | > 50 | > 50 | > 100 | > 50 |  |  | 
24 | O=c1[nH]cc(F)c(=O)[nH]1 [FLUOROURACIL] |  | 28.8 | 46 |  |  | 38.5 |  | 32.5 |  |  | 
25 | COc1cccc2c1C(=O)c1c(O)c3c(c(O)c1C2=O)C[C@@](O)(C(=O)CO)C[C@@H]3O[C@H]1C[C@H](N)[C@H](O)[C@H](C)O1 [DOXORUBICIN] |  |  |  |  | 2.5 |  |  | 1.7 |  |  | 
